This note sets out measurements from ChEMBL document CHEMBL1126138, “Preparation and opioid activity of analogues of the analgesic dipeptide 2,6-dimethyl-L-tyrosyl-N-(3-phenylpropyl)-D-alaninamide” (J Med Chem, 1992).

In one test the target is Mu-type opioid receptor (Rattus norvegicus, UniProt P33535). Put plainly: Binding ability towards opioid receptor mu expressed in homogenates of rat brain. In kind it is tissue-based.
In test [1] the target is Kappa-type opioid receptor (Rattus norvegicus) (UniProt P34975). Put plainly: Ratio of IC50 of opioid receptor kappa to IC50 opioid receptor mu.
The test system of test [2] is Mus musculus. Put plainly: Number of mice of those tested in which 10 mg/kg compound inhibited writhing. The test is classed as functional. The essentials:
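Mouse writhing test with a single 10 mg/kg dose of compound. The value is the count of mice whose writhing was inhibited, out of the number tested.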

Test [3] deals with Delta-type opioid receptor (Rattus norvegicus, UniProt P33533). Put plainly: Binding ability towards opioid receptor delta expressed in homogenates of rat brain. The test is classed as tissue-based.
Test [4] concerns the target Delta-type opioid receptor (Rattus norvegicus) (UniProt P33533). Description: Ratio of IC50 of opioid receptor delta to IC50 opioid receptor mu.
Test [5] is filed under the species Mus musculus. Put plainly: Analgesic activity evaluated in mice by writhing test (confidence limit). In kind it is functional.
The target in test [6] is Delta-type opioid receptor (Rattus norvegicus) (UniProt P33533). Put plainly: Binding ability towards opioid receptor delta expressed in homogenates of rat brain at 100 nM concentration. In kind it is tissue-based. The essentials:
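Rat brain homogenate, δ opioid binding site. Test compound at 100 nM. The value is the maximum percent displacement at that concentration.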

Mu-type opioid receptor, sequence (P33535 whole entry): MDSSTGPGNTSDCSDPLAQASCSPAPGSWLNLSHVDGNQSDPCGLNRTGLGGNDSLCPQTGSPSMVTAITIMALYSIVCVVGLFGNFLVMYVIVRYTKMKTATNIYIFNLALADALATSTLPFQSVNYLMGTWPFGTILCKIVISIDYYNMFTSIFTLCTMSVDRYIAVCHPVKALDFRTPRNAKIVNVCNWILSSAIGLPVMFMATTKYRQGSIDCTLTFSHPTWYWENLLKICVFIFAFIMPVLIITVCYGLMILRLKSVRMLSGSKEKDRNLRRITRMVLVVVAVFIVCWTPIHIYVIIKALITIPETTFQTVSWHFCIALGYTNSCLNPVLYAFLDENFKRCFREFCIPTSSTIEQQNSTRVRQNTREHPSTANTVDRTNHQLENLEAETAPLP
Kappa-type opioid receptor (Rattus norvegicus), sequence (P34975 whole entry): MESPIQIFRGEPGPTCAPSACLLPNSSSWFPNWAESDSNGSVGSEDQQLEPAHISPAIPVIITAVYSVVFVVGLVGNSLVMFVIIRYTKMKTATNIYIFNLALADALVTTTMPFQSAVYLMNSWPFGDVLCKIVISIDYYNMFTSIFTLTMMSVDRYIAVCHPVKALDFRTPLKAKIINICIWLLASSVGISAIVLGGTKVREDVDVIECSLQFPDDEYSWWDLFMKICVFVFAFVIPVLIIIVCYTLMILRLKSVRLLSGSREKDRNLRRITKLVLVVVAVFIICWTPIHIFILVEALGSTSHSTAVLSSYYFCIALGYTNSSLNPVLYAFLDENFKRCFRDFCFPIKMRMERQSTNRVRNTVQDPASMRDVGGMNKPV
Delta-type opioid receptor, sequence (P33533 whole entry): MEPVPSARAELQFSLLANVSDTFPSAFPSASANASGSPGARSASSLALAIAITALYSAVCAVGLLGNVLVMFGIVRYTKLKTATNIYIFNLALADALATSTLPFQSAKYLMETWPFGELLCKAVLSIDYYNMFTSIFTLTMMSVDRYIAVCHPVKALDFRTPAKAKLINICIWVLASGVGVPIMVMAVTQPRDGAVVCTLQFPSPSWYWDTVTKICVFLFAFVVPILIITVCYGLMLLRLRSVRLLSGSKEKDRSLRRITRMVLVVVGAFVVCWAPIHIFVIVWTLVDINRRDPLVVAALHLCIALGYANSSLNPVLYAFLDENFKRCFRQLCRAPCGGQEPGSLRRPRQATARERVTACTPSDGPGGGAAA
Delta-type opioid receptor (Rattus norvegicus), sequence (P33533 whole entry): as above

Turning to `Cc1cc(O)cc(C)c1C[C@H](N)C(=O)N[C@H](C)CNCCCc1ccccc1`, the IC50 – broadly, the concentration needed to halve the response being measured – at Mu-type opioid receptor was found to be 0.13 nM; in test [3] it was 46 nM. Besides, the values for the Ratio in test [1] and in test [4] were 2540 and 354, respectively. The same compound yielded a No. of mice with Mus musculus [2] of 4.

On Mu-type opioid receptor, `Cc1cc(O)cc(C)c1C[C@H](N)C(=O)NC(C)/C(F)=C/CCCc1ccccc1` (some centres not stated) displayed an IC50 of 6.9 nM. The Ratio in test [1] is 1160. Also, in the test listed under Mus musculus [5], the median effective dose (ED50) (usually the midpoint of the dose-response relation) is 2.1 mg/kg. The same compound showed a Displacement in test [6] of 47.3%.

As for `Cc1cc(O)cc(C)c1C[C@H](N)C(=O)N[C@H](C)COCCCc1ccccc1`, the Ratio in test [1] worked out at 2600; in test [4], 42. The No. of mice in the test on Mus musculus [2] stood at 3. In test [3], this compound registered an IC50 of 21 nM.

For `Cc1cc(O)cc(C)c1C[C@H](N)C(=O)N[C@H](CO)COCCCc1ccccc1`, the half-maximal inhibitory concentration (IC50) on Mu-type opioid receptor is 1.67 nM; in test [3], 233 nM. Moreover, the Ratio came out at 3530 in test [1] and 139 in test [4]. In the test listed under Mus musculus [5], the median effective dose (ED50) was 2.1 mg/kg.

Take `Cc1cc(O)cc(C)c1C[C@H](N)C(=O)N[C@H](C)C(=O)NCCCc1ccccc1`: the IC50 at Mu-type opioid receptor was 0.13 nM; in test [3], 3.98 nM. The Ratio was determined as 2920 in test [1] and 30.6 in test [4]. In addition, the ED50 in the test listed under Mus musculus [5] came to 0.52 mg/kg.

`Cc1cc(O)cc(C)c1C[C@H](N)C(=O)NC(C)/C=C/CCCc1ccccc1` (some centres not stated) had an IC50 on Mu-type opioid receptor of 5.4 nM. In test [1], the Ratio amounted to 1100. In the test listed under Mus musculus [5], this compound had an ED50 of 2.1 mg/kg. In test [6], the Displacement came out at 39.3%.

As for `Cc1cc(O)cc(C)c1C[C@H](N)C(=O)N[C@@H](COCCCc1ccccc1)COC(C)(C)C`, the figures for the IC50 (at Mu-type opioid receptor; in test [3]) were 33 nM and 340 nM, respectively. Moreover, the figures for the Ratio in test [1] and in test [4] were 282 and 10.3, respectively. For the same compound, it took a dose of 1.7 mg/kg to reach the 50% effect level in the test filed under Mus musculus [5] (ED50).

Regarding `Cc1cc(O)cc(C)c1C[C@H](N)C(=O)N1CCCCC1COCCCc1ccccc1` (some centres not stated), the IC50 amounted to 1.62 nM at Mu-type opioid receptor and 110 nM in test [3]. In addition, the Ratio stood at 173 in test [1] and 67.9 in test [4]. Further, the ED50 in the test filed under Mus musculus [5] was found to be 2.1 mg/kg.

For `Cc1cc(O)cc(C)c1C[C@H](N)C(=O)N1CCCCC1CNCCCc1ccccc1` (some centres not stated), the IC50 on Mu-type opioid receptor was determined as 0.045 nM; in test [3], 12.1 nM. The Ratio in test [1] amounted to 222; in test [4] it was 269. The No. of mice in the test on Mus musculus [2] is 3.
